One assay has as its system Caco-2. As to the kind of experiment: Caco-2 cell permeability coefficient was determined after 120 min of incubation. The class given is functional, cell-based. Particulars: Homo sapiens. In outline:
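Caco-2 cells grown 21 days on permeable polycarbonate transwell filters; apparent permeability coefficient measured after 120 min incubation per a published method; total compound recovery calculated at end of experiment.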

Assay [1] has as its system Mus musculus. The experiment in a line: Median survival time of mice injected with L1210 cells intraperitoneally versus untreated mice at an optimal (non toxic) dose of 12.5 mg/kg. The class given is functional. The following applies: route intraperitoneal.
The test system of the next assay is L1210. The experiment in a line: In vitro cytotoxicity against L1210 murine leukemia cells after 48 hr of continuous exposure. The class given is functional, cell-based. Particulars: Mus musculus, L1210, 48 h. The gist of the method:
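L1210 murine leukaemia cells (from NCI) under continuous drug exposure for 48 h; IC50 taken from dose–response curves, mean±SE of at least two experiments.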

In assay [2] the test system is Mus musculus. As to the kind of experiment: Median survival time of mice injected with L1210 cells intravenously versus untreated mice at an optimal (non toxic) dose of 25 mg/kg. The class given is functional. The following applies: route intravenous.
Assay [3] relates to Mus musculus. As to the kind of experiment: Median survival time of mice injected with L1210 cells intravenously versus untreated mice at an optimal (non toxic) dose of 100 mg/kg. The class given is functional. Particulars: route intravenous.
The subject of assay [4] is Mus musculus. The experiment in a line: Median survival time of mice injected with L1210 cells intravenously versus untreated mice at an optimal (non toxic) dose of 50 mg/kg. The class given is functional. Particulars: route intravenous.
In assay [5] the test system is Mus musculus. The experiment in a line: Median survival time of mice injected with L1210 cells intravenously versus untreated mice at an optimal (non toxic) dose of 12.5 mg/kg. The class given is functional. The following applies: route intravenous.

Broadly, the Papp is the rate of passage across a membrane or cell layer, normalised by area and donor concentration. The low end stands for poor permeation, the high end for ready permeation. Broadly, the T/C is the result in the treated group divided by that in the control group, in per cent. `C=C(Br)C(=O)Nc1cc(C(=O)Nc2cc(C(=O)Nc3cc(C(=O)NCCC(=N)N)n(C)c3)n(C)c2)n(C)c1.Cl`: in the assay with Caco-2, the Papp is 15.2 ×10⁻⁶ cm/s. Moreover, the T/C in the assay on Mus musculus [1] came to 175%.
One may read the IC50 as the midpoint of a concentration-inhibition curve. Read a low IC50 as greater potency. In turn, `C=C(Br)C(=O)Nc1cc(C(=O)Nc2cc(C(=O)NCCC(=N)N)n(C)c2)n(C)c1` showed an apparent permeability coefficient (Papp) in the assay with Caco-2 of 5.58 ×10⁻⁶ cm/s. This compound also yielded an IC50 in the assay with L1210 of 1300 nM.
In turn, `C=C(Br)C(=O)Nc1ccc(N(C)C)cc1.Cl` displayed an IC50 in the assay on L1210 of 54 nM. Further, the T/C in the assay on Mus musculus [2] is recorded as 100%.
With `C=C(Br)C(=O)Nc1cc(C(=O)Nc2cc(C(=O)Nc3cc(C(=O)Nc4cc(C(=O)NCCC(=N)N)n(C)c4)n(C)c3)n(C)c2)n(C)c1`, the apparent permeability coefficient (Papp) in the assay with Caco-2 was found to be 38.2 ×10⁻⁶ cm/s.
For `C=C(Br)C(=O)Nc1cc(C(=O)Nc2ccccc2)n(C)c1`, the Papp in the assay with Caco-2 stood at 1.2 ×10⁻⁶ cm/s. The compound also gave a half-maximal inhibitory concentration (IC50) in the assay with L1210 of 43 nM. The compound further returned a T/C with Mus musculus [2] of 100%.
In the assay on L1210, `C=C(Br)C(=O)Nc1cc(C(=O)NCCC#N)n(C)c1` came in with an IC50 of 51.9 nM. Also, the T/C in the assay on Mus musculus [3] is recorded as 100%.
Take `C=C(F)C(=O)Nc1cc(C(=O)Nc2ccccc2)n(C)c1`: the Papp in the assay on Caco-2 came to 39.6 ×10⁻⁶ cm/s. Further, the 50% inhibitory concentration (IC50) in the assay with L1210 is > 5000 nM.
In turn, `C=CC(=O)Nc1cc(C(=O)Nc2cc(C(=O)Nc3cc(C(=O)Nc4cc(C(=O)NCCC(=N)N)n(C)c4)n(C)c3)n(C)c2)n(C)c1` came in with an IC50 in the assay with L1210 of 2000 nM.
`C=C(Br)C(=O)Nc1cc(C(=O)Nc2cc(C(=O)Nc3cc(C(=O)NCCN=C(N)N)n(C)c3)n(C)c2)n(C)c1` showed an IC50 with L1210 of 27 nM.
`C=C(Br)C(=O)Nc1ccc(F)cc1` displayed an IC50 in the assay with L1210 of 58.6 nM. Further, the T/C in the assay with Mus musculus [4] worked out at 100%.
Compound `C=C(Br)C(=O)Nc1ccccc1` came in with an IC50 in the assay with L1210 of 36.8 nM. The same compound came in with a T/C in the assay with Mus musculus [5] of 117%.
`C=C(Br)C(=O)Nc1cc(C(=O)Nc2cc(C(=O)Nc3cc(C(=O)Nc4cc(C(=O)NCCN=C(N)N)n(C)c4)n(C)c3)n(C)c2)n(C)c1` returned an IC50 in the assay with L1210 of 1.8 nM.
On to `C=C(Br)C(=O)Nc1ccc(C(=N)N)cc1`, for which the apparent permeability coefficient (Papp) with Caco-2 was 3.9 ×10⁻⁶ cm/s. For the same compound, in the assay with L1210, the IC50 was > 5000 nM.
Consider `C=C(Br)C(=O)Nc1cc(C(=O)Nc2cc(C(=O)NCCN=C(N)N)n(C)c2)n(C)c1`, for which the half-maximal inhibitory concentration (IC50) in the assay with L1210 is > 500 nM.
On the same count and under the same terms, for `C=C(F)C(=O)Nc1cc(C(=O)Nc2cc(C(=O)Nc3cc(C(=O)Nc4cc(C(=O)NCCC(=N)N)n(C)c4)n(C)c3)n(C)c2)n(C)c1` the value was > 800 nM.
As for `C=C(Br)C(=O)Nc1cc(C(=O)NCCC(=N)N)n(C)c1`, the Papp in the assay with Caco-2 turned out to be 0.69 ×10⁻⁶ cm/s. For the same compound, in the assay with L1210, the half-maximal inhibitory concentration (IC50) was > 2500 nM.
